Test results as given in publication PMC13170702 (Nuclear medicine and biology, 2025).

What was measured:
[1] = whole-body PET-MR biodistribution and TIAC determination; type: in vivo, human
How it was run: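 Tracer 70.3–355 MBq was given as an i.v. bolus; whole-body PET-MR used 6 bed positions. WB1–WB5 ran 0–34 min (1 min/bed), WB6–7 35–60 min (2 min/bed), WB8 80–104 min and WB9 180–214 min (4 min/bed). Voiding and water were allowed in breaks. SUV was read from AMIDE VOIs at early times (<1 h). Decay-corrected %IA per organ VOI over time was fitted by the exponential model (OLINDA/EXM 1.1) for TIACs.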

healthy volunteers = assay: first-in-human adverse event monitoring in healthy volunteers; type: in vivo
How it was run: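 Participants were aged 56–75 (four male, four female). Tracer was given as an i.v. bolus (1–2 min) via a cephalic-vein catheter, supine, before 94 min of PET-MR over three sessions ending at 214 min. Adverse events were watched for continuously during scans, breaks and afterwards. Vital signs and ECG were taken ~60 min post-imaging, then physician/nurse review before discharge and off-site follow-up at 24–48 h. Later events were self-reported.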

[2] = HPLC stability determination of final drug product; type: physicochemical; conditions: ambient temperature, shielded container
How it was run: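 Final product was formulated at 44–463 MBq/mL in USP ethanol (1 mL)/0.5 mg ascorbic acid in 0.9 % sodium chloride, sterile filtered and sealed in a glass vial. It was held at ambient temperature in a shielded container and checked by HPLC after end-of-synthesis. Release QC covered HPLC radiochemical purity (≥90 %), pH 4.5–7.5, endotoxin, GC residual solvents, sterility and filter integrity.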

COC(=O)[C@@H](N)CC(=O)Nc1ccc2c(c1)Cc1cc([18F])ccc1-2 [[^18F]RP-115, methyl N^4-(7-[^18F]fluoro-9H-fluoren-2-yl)asparaginate]
SUV, brain and spinal tissues ([1]; 27–34 min after injection): > 1
SUV, major organs, CNS and peripheral tissues ([1]; 27–34 min after injection): > 1
TIAC, Brain ([1]; F1 (189 MBq)): 0.084 MBq-h/MBq
TIAC, Gallbladder wall ([1]; F1 (189 MBq)): 0.0031 MBq-h/MBq
TIAC, Heart contents ([1]; F1 (189 MBq)): 0.00463 MBq-h/MBq
TIAC, Heart wall ([1]; F1 (189 MBq)): 0.0155 MBq-h/MBq
TIAC, Kidneys ([1]; F1 (189 MBq)): 0.25 MBq-h/MBq
TIAC, Liver ([1]; F1 (189 MBq)): 0.209 MBq-h/MBq
TIAC, Lungs ([1]; F1 (189 MBq)): 0.274 MBq-h/MBq
TIAC, Pancreas ([1]; F1 (189 MBq)): 0.00899 MBq-h/MBq
TIAC, Remainder ([1]; F1 (189 MBq)): 1.28 MBq-h/MBq
TIAC, Small intestine ([1]; F1 (189 MBq)): 0.0843 MBq-h/MBq
TIAC, Spleen ([1]; F1 (189 MBq)): 0.0284 MBq-h/MBq
TIAC, Thymus ([1]; F1 (189 MBq)): 0.00372 MBq-h/MBq
TIAC, Thyroid ([1]; F1 (189 MBq)): 0.00052 MBq-h/MBq
TIAC, Urinary bladder contents ([1]; F1 (189 MBq)): 0.138 MBq-h/MBq
TIAC, Uterus/Uterine wall ([1]; F1 (189 MBq)): 0.00432 MBq-h/MBq
TIAC, Brain ([1]; F2, no voiding (355 MBq)): 0.075 MBq-h/MBq
TIAC, Gallbladder wall ([1]; F2, no voiding (355 MBq)): 0.00204 MBq-h/MBq
TIAC, Heart contents ([1]; F2, no voiding (355 MBq)): 0.00054 MBq-h/MBq
TIAC, Heart wall ([1]; F2, no voiding (355 MBq)): 0.0118 MBq-h/MBq
TIAC, Kidneys ([1]; F2, no voiding (355 MBq)): 0.391 MBq-h/MBq
TIAC, Liver ([1]; F2, no voiding (355 MBq)): 0.202 MBq-h/MBq
TIAC, Lungs ([1]; F2, no voiding (355 MBq)): 0.31 MBq-h/MBq
TIAC, Pancreas ([1]; F2, no voiding (355 MBq)): 0.00377 MBq-h/MBq
TIAC, Small intestine ([1]; F2, no voiding (355 MBq)): 0.0474 MBq-h/MBq
TIAC, Spleen ([1]; F2, no voiding (355 MBq)): 0.00188 MBq-h/MBq
TIAC, Thymus ([1]; F2, no voiding (355 MBq)): 0.00178 MBq-h/MBq
TIAC, Thyroid ([1]; F2, no voiding (355 MBq)): 0.0047 MBq-h/MBq
TIAC, Urinary bladder contents ([1]; F2, no voiding (355 MBq)): 0.127 MBq-h/MBq
TIAC, Uterus/Uterine wall ([1]; F2, no voiding (355 MBq)): 0.0564 MBq-h/MBq
TIAC, Brain ([1]; F3 (117 MBq)): 0.0606 MBq-h/MBq
TIAC, Gallbladder wall ([1]; F3 (117 MBq)): 0.00328 MBq-h/MBq
TIAC, Heart contents ([1]; F3 (117 MBq)): 0.00112 MBq-h/MBq
TIAC, Heart wall ([1]; F3 (117 MBq)): 0.0131 MBq-h/MBq
TIAC, Kidneys ([1]; F3 (117 MBq)): 0.266 MBq-h/MBq
TIAC, Liver ([1]; F3 (117 MBq)): 0.262 MBq-h/MBq
TIAC, Lungs ([1]; F3 (117 MBq)): 0.186 MBq-h/MBq
TIAC, Pancreas ([1]; F3 (117 MBq)): 0.00504 MBq-h/MBq
TIAC, Remainder ([1]; F3 (117 MBq)): 1.44 MBq-h/MBq
TIAC, Small intestine ([1]; F3 (117 MBq)): 0.0667 MBq-h/MBq
TIAC, Spleen ([1]; F3 (117 MBq)): 0.011 MBq-h/MBq
TIAC, Thymus ([1]; F3 (117 MBq)): 0.00146 MBq-h/MBq
TIAC, Thyroid ([1]; F3 (117 MBq)): 0.00131 MBq-h/MBq
TIAC, Urinary bladder contents ([1]; F3 (117 MBq)): 0.00659 MBq-h/MBq
TIAC, Uterus/Uterine wall ([1]; F3 (117 MBq)): 0.0115 MBq-h/MBq
TIAC, Brain ([1]; F4 (167 MBq)): 0.0781 MBq-h/MBq
TIAC, Gallbladder wall ([1]; F4 (167 MBq)): 0.00062 MBq-h/MBq
TIAC, Heart contents ([1]; F4 (167 MBq)): 0.0015 MBq-h/MBq
TIAC, Heart wall ([1]; F4 (167 MBq)): 0.0212 MBq-h/MBq
TIAC, Kidneys ([1]; F4 (167 MBq)): 0.245 MBq-h/MBq
TIAC, Liver ([1]; F4 (167 MBq)): 0.192 MBq-h/MBq
TIAC, Lungs ([1]; F4 (167 MBq)): 0.231 MBq-h/MBq
TIAC, Pancreas ([1]; F4 (167 MBq)): 0.0053 MBq-h/MBq
TIAC, Remainder ([1]; F4 (167 MBq)): 1.22 MBq-h/MBq
TIAC, Small intestine ([1]; F4 (167 MBq)): 0.126 MBq-h/MBq
TIAC, Spleen ([1]; F4 (167 MBq)): 0.0057 MBq-h/MBq
TIAC, Thymus ([1]; F4 (167 MBq)): 0.0021 MBq-h/MBq
TIAC, Thyroid ([1]; F4 (167 MBq)): 0.0009 MBq-h/MBq
TIAC, Urinary bladder contents ([1]; F4 (167 MBq)): 0.0319 MBq-h/MBq
TIAC, Uterus/Uterine wall ([1]; F4 (167 MBq)): 0.0133 MBq-h/MBq
TIAC, Brain ([1]; M1 (326 MBq)): 0.0947 MBq-h/MBq
TIAC, Gallbladder wall ([1]; M1 (326 MBq)): 0.00525 MBq-h/MBq
TIAC, Heart contents ([1]; M1 (326 MBq)): 0.00354 MBq-h/MBq
TIAC, Heart wall ([1]; M1 (326 MBq)): 0.0301 MBq-h/MBq
TIAC, Kidneys ([1]; M1 (326 MBq)): 0.351 MBq-h/MBq
TIAC, Liver ([1]; M1 (326 MBq)): 0.34 MBq-h/MBq
TIAC, Lungs ([1]; M1 (326 MBq)): 0.322 MBq-h/MBq
TIAC, Pancreas ([1]; M1 (326 MBq)): 0.0022 MBq-h/MBq
TIAC, Remainder ([1]; M1 (326 MBq)): 1.27 MBq-h/MBq
TIAC, Small intestine ([1]; M1 (326 MBq)): 0.161 MBq-h/MBq
TIAC, Spleen ([1]; M1 (326 MBq)): 0.0528 MBq-h/MBq
TIAC, Thymus ([1]; M1 (326 MBq)): 0.00576 MBq-h/MBq
TIAC, Thyroid ([1]; M1 (326 MBq)): 0.0007 MBq-h/MBq
TIAC, Urinary bladder contents ([1]; M1 (326 MBq)): 0.00668 MBq-h/MBq
TIAC, Brain ([1]; M2 (289 MBq)): 0.0531 MBq-h/MBq
TIAC, Gallbladder wall ([1]; M2 (289 MBq)): 0.0017 MBq-h/MBq
TIAC, Heart contents ([1]; M2 (289 MBq)): 0.0248 MBq-h/MBq
TIAC, Heart wall ([1]; M2 (289 MBq)): 0.202 MBq-h/MBq
TIAC, Kidneys ([1]; M2 (289 MBq)): 0.424 MBq-h/MBq
TIAC, Liver ([1]; M2 (289 MBq)): 0.19 MBq-h/MBq
TIAC, Lungs ([1]; M2 (289 MBq)): 0.0012 MBq-h/MBq
TIAC, Pancreas ([1]; M2 (289 MBq)): 0.111 MBq-h/MBq
TIAC, Remainder ([1]; M2 (289 MBq)): 1.37 MBq-h/MBq
TIAC, Small intestine ([1]; M2 (289 MBq)): 0.00196 MBq-h/MBq
TIAC, Spleen ([1]; M2 (289 MBq)): 0.0158 MBq-h/MBq
TIAC, Thymus ([1]; M2 (289 MBq)): 0.0013 MBq-h/MBq
TIAC, Thyroid ([1]; M2 (289 MBq)): 0.00039 MBq-h/MBq
TIAC, Urinary bladder contents ([1]; M2 (289 MBq)): 0.017 MBq-h/MBq
TIAC, Brain ([1]; M3 (70.3 MBq)): 0.0611 MBq-h/MBq
TIAC, Gallbladder wall ([1]; M3 (70.3 MBq)): 0.00199 MBq-h/MBq
TIAC, Heart contents ([1]; M3 (70.3 MBq)): 0.0027 MBq-h/MBq
TIAC, Heart wall ([1]; M3 (70.3 MBq)): 0.0297 MBq-h/MBq
TIAC, Kidneys ([1]; M3 (70.3 MBq)): 0.286 MBq-h/MBq
TIAC, Liver ([1]; M3 (70.3 MBq)): 0.249 MBq-h/MBq
TIAC, Lungs ([1]; M3 (70.3 MBq)): 0.298 MBq-h/MBq
TIAC, Pancreas ([1]; M3 (70.3 MBq)): 0.00353 MBq-h/MBq
TIAC, Remainder ([1]; M3 (70.3 MBq)): 1.29 MBq-h/MBq
TIAC, Small intestine ([1]; M3 (70.3 MBq)): 0.0651 MBq-h/MBq
TIAC, Spleen ([1]; M3 (70.3 MBq)): 0.0218 MBq-h/MBq
TIAC, Thymus ([1]; M3 (70.3 MBq)): 0.00217 MBq-h/MBq
TIAC, Thyroid ([1]; M3 (70.3 MBq)): 0.00057 MBq-h/MBq
TIAC, Urinary bladder contents ([1]; M3 (70.3 MBq)): 0.0429 MBq-h/MBq
TIAC, Brain ([1]; M4 (153 MBq)): 0.078 MBq-h/MBq
TIAC, Gallbladder wall ([1]; M4 (153 MBq)): 0.00356 MBq-h/MBq
TIAC, Heart contents ([1]; M4 (153 MBq)): 0.0033 MBq-h/MBq
TIAC, Heart wall ([1]; M4 (153 MBq)): 0.0276 MBq-h/MBq
TIAC, Kidneys ([1]; M4 (153 MBq)): 0.332 MBq-h/MBq
TIAC, Liver ([1]; M4 (153 MBq)): 0.229 MBq-h/MBq
TIAC, Lungs ([1]; M4 (153 MBq)): 0.214 MBq-h/MBq
TIAC, Pancreas ([1]; M4 (153 MBq)): 0.00723 MBq-h/MBq
TIAC, Remainder ([1]; M4 (153 MBq)): 1.39 MBq-h/MBq
TIAC, Small intestine ([1]; M4 (153 MBq)): 0.12 MBq-h/MBq
TIAC, Spleen ([1]; M4 (153 MBq)): 0.0354 MBq-h/MBq
TIAC, Thymus ([1]; M4 (153 MBq)): 0.00492 MBq-h/MBq
TIAC, Thyroid ([1]; M4 (153 MBq)): 0.00105 MBq-h/MBq
TIAC, Urinary bladder contents ([1]; M4 (153 MBq)): 0.0178 MBq-h/MBq
adverse events / pharmacological effects (healthy volunteers; 70.3–355 MBq i.v. bolus, n=8, ≤48 h and up to 1 year): no adverse events (AE) or clinically detectable pharmacological effects
tolerability (healthy volunteers; 70.3–355 MBq i.v., n=8, PET-MR scanning protocol): well tolerated
expiration time after end-of-synthesis (EOS) [2]: 4 h
